Bioassay records (PubChem)
Sampled rows, rich in hits. Any-hit rate of the full collection: about 4.1%.
KCNQ1 act: potentiates or activates the human KCNQ1 potassium channel | P51787 | B-score at 10 µM | CHO-K1 KCNQ1, thallium flux FluxOR fluorescence; active compounds read high | 0.35% of 310,000 active;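 active = fluorescence ratio B-score, a plate-corrected score, at least three library SD, with initial intensity B-score within 5 SD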
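System: Stable KCNQ1 CHO-K1 line | Incubation: 90 min dye loading and 20 min compound exposure, both at room temperature | Measure: Ratio B score | Medium: Assay buffer for compound exposure, DMSO matched across wells | Compound dosing: Single-concentration screen | Probe or stimulus: K+/Tl+ depolarizing stimulus | Measured by: Kinetic FluxOR fluorescence, 10 s baseline plus 110 s post-stimulus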
hERG rescue: hERG (human) protection from proarrhythmic block. activation (rescue from dofetilide block), less the hit threshold, % at 10 µM. Q12809. CHO-hERG, FluxOR thallium flux, dofetilide IC70 present. 0.51% of 310,000 active. AID 1511;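 active = activation above the mean of controls blocked by dofetilide plus 5 SD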;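 note: thallium influx through hERG after potassium depolarization seen as dye fluorescence rise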
KCNK3 inh: human KCNK3 channel inhibition, primary screen; B-score at 10 µM; CHO-KCNK3 thallium flux, FluxOR fluorescence; active compounds read low; O14649; 0.84% of 340,000 active; AID 602410;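 active = B-score under library mean minus 4 SD, starting fluorescence ratio at most library mean plus 5 SD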;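 note: more negative B-score means stronger inhibition of thallium flux through KCNK3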
KCC2 mod: modulates chloride dependent transport by human KCC2; 2.2% of 190,000 active; AID 1456; Q9H2X9; KCC2 cells, thallium flux FluoZin-2 fluorescence; B-score of Tl+ flux slope (higher = more flux/activation; lower = inhibition) at 10 µM;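 active = thallium flux slope and its plate-corrected score both differing from the plate sample mean at a set confidence after two filtering rounds, in either direction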;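 note: slope of fluorescence scaled to starting intensity during 10 to 20 s after thallium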
Target sequence (Q9H2X9 whole entry, looked up): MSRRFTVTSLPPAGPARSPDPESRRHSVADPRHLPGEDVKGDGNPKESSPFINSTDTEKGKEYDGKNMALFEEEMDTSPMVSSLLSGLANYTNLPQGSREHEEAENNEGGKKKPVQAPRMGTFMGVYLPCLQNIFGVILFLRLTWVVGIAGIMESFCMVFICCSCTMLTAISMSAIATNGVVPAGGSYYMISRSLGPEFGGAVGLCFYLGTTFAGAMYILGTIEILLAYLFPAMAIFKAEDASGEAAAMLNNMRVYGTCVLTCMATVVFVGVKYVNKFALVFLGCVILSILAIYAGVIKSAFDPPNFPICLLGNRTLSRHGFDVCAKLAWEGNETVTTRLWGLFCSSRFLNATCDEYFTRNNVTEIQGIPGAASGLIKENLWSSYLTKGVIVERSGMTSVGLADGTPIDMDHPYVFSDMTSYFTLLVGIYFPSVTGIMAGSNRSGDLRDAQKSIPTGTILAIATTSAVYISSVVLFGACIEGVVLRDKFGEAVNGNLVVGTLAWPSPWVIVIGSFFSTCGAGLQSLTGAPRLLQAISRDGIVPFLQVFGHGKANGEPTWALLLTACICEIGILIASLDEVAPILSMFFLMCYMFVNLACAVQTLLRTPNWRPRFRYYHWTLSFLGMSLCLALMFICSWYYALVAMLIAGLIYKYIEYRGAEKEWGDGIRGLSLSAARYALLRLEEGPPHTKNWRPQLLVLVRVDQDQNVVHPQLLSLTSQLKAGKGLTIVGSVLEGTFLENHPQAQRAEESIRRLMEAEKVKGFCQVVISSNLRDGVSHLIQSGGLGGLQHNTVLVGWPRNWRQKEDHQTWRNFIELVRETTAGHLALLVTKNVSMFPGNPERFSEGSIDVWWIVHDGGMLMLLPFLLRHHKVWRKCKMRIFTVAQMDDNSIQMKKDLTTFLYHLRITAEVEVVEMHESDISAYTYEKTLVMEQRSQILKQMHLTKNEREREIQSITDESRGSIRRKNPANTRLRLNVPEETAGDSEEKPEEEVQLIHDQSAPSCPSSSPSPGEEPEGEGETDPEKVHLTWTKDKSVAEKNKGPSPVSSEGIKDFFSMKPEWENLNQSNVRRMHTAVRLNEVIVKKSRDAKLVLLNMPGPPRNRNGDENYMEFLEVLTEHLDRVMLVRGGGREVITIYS
KCNQ1 block: blocks the human KCNQ1 potassium channel; CHO-K1 KCNQ1, FluxOR thallium flux fluorescence; active compounds read high; 1.3% of 310,000 active; B-score at 10 µM;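 active = compounds whose thallium flux B-score, printed positive for inhibition, exceeds three library SD while starting fluorescence stays within three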;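 note: channel opened by potassium depolarization with thallium stimulus after 20 min compound exposure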
KCNK9 inh: inhibitors of human KCNK9 two-pore domain potassium channel. AID 488922. Q9NPC2. HEK293 KCNK9, FluxOR thallium flux fluorescence; active compounds read low. B-score at 10 µM. 1.2% of 310,000 active;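 active = ratio B-score over 3 SD below the library mean, with starting fluorescence within 5 SD of its mean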;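 note: negative B-score means less thallium flux so channel inhibition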
KCNK9 block conf: confirmation of human KCNK9 potassium channel inhibitors | inhibition, % at 10 µM | AID 492992 | 43% of 4,900 active | shares compounds with KCNK9 inh | HEK293 KCNK9 cells, FluxOR thallium flux fluorescence;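 active = thallium signal inhibited by more than 5 SD of the compound-free buffer control wells, on both duplicate plates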
Kir2-1 spec: tests whether KCNK9 modulators also affect mouse Kir2.1. AID 492993. shares compounds with KCNK9 inh. inhibition, % at 10 µM. Kir2.1 cells, FluxOR thallium flux fluorescence. 4% of 4,900 active;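 active = thallium signal drop more than 5 SD beyond the mean of the no-compound control wells, seen in both duplicate plates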;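 note: signal is fluorescence rise after thallium addition divided by baseline fluorescence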
KCNK9 uninduced: second counter-screen for KCNK9 modulators: effect in non-induced cells; shares compounds with KCNK9 inh; inhibition, % at 10 µM; 40% of 4,900 active; non-induced KCNK9-HEK293, FluxOR thallium flux; AID 492997;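 active = thallium signal drop beyond 5 SD of the untreated control mean, on both duplicate plates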
Large screens that a line does not name were inactive (follow-up assays come after a bar, where shown).

COC1CCCN(C(=O)c2ccc(OC3CCN(S(=O)(=O)N(C)C)CC3)cc2)C1 (stereo not drawn)	none (no result: KCC2 mod)
CCOc1ccccc1N/C=C(\C#N)c1nc2ccccc2n1C	KCNK9 inh -11 | KCNK9 block conf inactive | Kir2-1 spec inactive | KCNK9 uninduced inactive
CCOC(=O)c1ccc(NC(=O)CSc2nc(NC(=O)c3ccccc3)c3c(C)c(C)oc3n2)cc1	none
CCOC(=O)C1=C(C)NC(=S)NC1c1ccc(OCC(=O)N2CCCCCC2)cc1 (stereo not drawn)	none (no result: KCC2 mod)
CCC(C)N(C(=O)Cn1c(=O)cnc2ccccc21)C1CCS(=O)(=O)C1 (stereo not drawn)	none (no result: KCC2 mod)
CCOC(=O)C1CCCN(Cc2cc(Br)c(OC)cc2OC)C1 (stereo not drawn)	none | KCNK9 block conf inactive | Kir2-1 spec inactive | KCNK9 uninduced inactive
COCCOc1cc(NC(=O)c2cccc(OC)c2)c(Cl)cc1Cl	none
CCOc1ccc(N2CC(C(=O)Nc3ccccc3OC)CC2=O)cc1 (stereo not drawn)	none
Cc1ccc(O)c(C(=O)c2cc(C(=O)NCCc3ccccc3)c(=O)n(CCc3ccccc3)c2)c1	KCNQ1 block 6 | KCNK9 block conf inactive | Kir2-1 spec inactive | KCNK9 uninduced inactive
Cc1ccc(N=Cc2cc(Cc3ccccc3Cl)cc([N+](=O)[O-])c2O)c(O)c1	KCNK9 inh -8.8 | KCNK9 block conf inactive | Kir2-1 spec inactive | KCNK9 uninduced 65%
Cc1cc(C)nc(Sc2ccc(/C=C(\C#N)C(=O)Nc3ccccc3)o2)n1	none
O=C(N/N=C/c1cn(-c2ccccc2)nc1-c1ccc(F)cc1)c1ccc2c(c1)OCO2	KCNK9 inh -10 | KCNK9 block conf 55% | Kir2-1 spec inactive | KCNK9 uninduced inactive
O=C1CCN(CCc2ccccc2)CCN1CCSc1ccc(Br)cc1	none | KCNK9 block conf inactive | Kir2-1 spec inactive | KCNK9 uninduced inactive
O=C(CSCc1ccccc1)N1CCN(c2ccccc2)CC1	none
O=c1n(Cc2ccccc2Cl)nc2n1-c1ccccc1SC2	none
CCOc1ccc(CCNC(=O)CCOc2cc(C)ccc2C)cc1OCC	none (no result: KCC2 mod) | KCNK9 block conf inactive | Kir2-1 spec inactive | KCNK9 uninduced 34%
O=C(NCC1CCCCC1)c1ccc(F)c(S(=O)(=O)N2CCOCC2)c1	none (no result: KCNQ1 act, hERG rescue, KCC2 mod, KCNQ1 block, KCNK9 inh)
CC(=O)CCC1C2C(O)C(C(C)C)C(OC(=O)/C=C/c3ccccc3)CC12C (stereo not drawn)	none | KCNK9 block conf inactive | Kir2-1 spec inactive | KCNK9 uninduced inactive
O=c1c2c3c(sc2n(CCN2CCCCC2)c(=O)n1Cc1ccco1)CCCCC3	none (no result: KCC2 mod) | KCNK9 block conf inactive | Kir2-1 spec inactive | KCNK9 uninduced inactive
COC(=O)c1ccc(Oc2nc(C)cc(Oc3ccccc3)n2)cc1	none | KCNK9 block conf inactive | Kir2-1 spec inactive | KCNK9 uninduced inactive
O=C(CCC1CCCC1)Nc1ccc([N+](=O)[O-])cn1	none
O=C(c1cccs1)c1c[nH]cc1-c1ccccc1	none (no result: KCC2 mod)
CC(=O)c1cccc(NC(=O)C2C(c3ccccc3)C2(Cl)Cl)c1 (stereo not drawn)	none
FC(F)(F)c1ccccc1-n1ccnc1	none (no result: KCNQ1 act, hERG rescue, KCC2 mod, KCNQ1 block, KCNK9 inh)
C[C@H](NC(=O)c1ccco1)C(=O)N1CCCC1	none (no result: KCC2 mod)
COc1cc(/C=C2\SC(N)=NC2=O)ccc1OCC(=O)Nc1ccccc1C	none (no result: KCNQ1 act, hERG rescue, KCC2 mod, KCNQ1 block, KCNK9 inh)
CCCCCCCCN1[C@@H](CC(=O)OC)c2cc(C(F)(F)F)ccc2S1(=O)=O	none (no result: KCC2 mod) | KCNK9 block conf inactive | Kir2-1 spec inactive | KCNK9 uninduced inactive
COc1cc(OC)nc(Oc2ccccc2C(=O)Oc2ccccc2Cl)n1	KCNK9 inh -11.3 | KCNK9 block conf 42.0% | Kir2-1 spec inactive | KCNK9 uninduced 27.5%
COc1ccc(-c2nn(-c3ccccc3)cc2CNC(=O)c2cccc([N+](=O)[O-])c2)cc1	KCNK9 inh -11 | KCNK9 block conf 52% | Kir2-1 spec inactive | KCNK9 uninduced 30%
COc1cccc(CN(C)CC(=O)NC(=O)NCc2ccco2)c1	none
CSc1nc(C(=O)N2CCCC(C(=O)c3ccc(Cl)cc3)C2)cs1 (stereo not drawn)	none | KCNK9 block conf inactive | Kir2-1 spec inactive | KCNK9 uninduced inactive
CCOc1ccc(S(=O)(=O)NCCC(=O)N2CC=C(c3ccccc3)CC2)cc1	none (no result: KCNQ1 act, hERG rescue, KCC2 mod, KCNQ1 block, KCNK9 inh)
Cc1ccc(NC(=O)CN(C)C(=O)Cn2ccsc2=N)cc1	none
COc1ccccc1CNC(=O)CCCN1C(=O)COc2ccc(C)cc21	none | KCNK9 block conf inactive | Kir2-1 spec inactive | KCNK9 uninduced inactive
CCCCC(=O)Nc1cccc(NC(=O)c2ccc(Br)o2)c1	KCNK9 inh -8.5 (no result: KCC2 mod) | KCNK9 block conf 43% | Kir2-1 spec inactive | KCNK9 uninduced inactive
Cc1ccccc1CN(C)CC(=O)Nc1ccccc1-c1ccccc1	KCNK9 inh -10 | KCNK9 block conf 71% | Kir2-1 spec 55% | KCNK9 uninduced 42%
CCCCCCCCNc1ncnc2[nH]ncc12	none (no result: KCNQ1 act, hERG rescue, KCC2 mod, KCNQ1 block, KCNK9 inh)
Fc1ccc(-[n+]2nc(Nc3ccccc3)sc2-c2c3ccccc3cc3ccccc23)cc1	KCNQ1 block 11, KCNK9 inh -12.2 (no result: KCC2 mod) | KCNK9 block conf 34.0% | Kir2-1 spec inactive | KCNK9 uninduced inactive
Cc1ccc(/C=N/N2CCN(Cc3ccc(C)cc3)CC2)cc1	none
O=C(c1ccc2c(Cl)c3c(nc2c1)CCCC3)N1CCN(c2ccc(F)cc2)CC1	none | KCNK9 block conf inactive | Kir2-1 spec inactive | KCNK9 uninduced inactive
Cn1ncc2c(N3CCC(Cc4ccccc4)CC3)ncnc21	none
CCCCCCCCCCCn1nnnc1N	none (no result: KCNQ1 act, hERG rescue, KCC2 mod, KCNQ1 block, KCNK9 inh)
Cc1ccc(SCCN2CCC(C(C)(C)C)CCC2=O)cc1 (stereo not drawn)	none (no result: KCC2 mod) | KCNK9 block conf inactive | Kir2-1 spec inactive | KCNK9 uninduced inactive
